Measured values published in ChEMBL document CHEMBL3992503, “Developing piperlongumine-directed glutathione S-transferase inhibitors by an electrophilicity-based strategy” (Eur J Med Chem, 2017).
Calls of active or inactive are those of the source. The calls are words filed in the database; no cut-off is given here.

Experiments:
[1] = Inhibition of equine liver GST assessed as decrease in conjugation of CDNB to GSH preincubated with GSH for 30 mins followed by CDNB addition measured for 3 mins; set-up: species or system Equus caballus
Method in brief: (§1)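 CDNB–GSH conjugation by equine liver GST in 100 mM potassium phosphate pH 6.5 with 1 mM GSH. Enzyme and inhibitor preincubated 30 min at 37 °C. Reaction started with 1 mM CDNB (final) and followed at 340 nm for 3 min at 25 °C. Single-point inhibition at 100 (unit unclear); IC50 from sigmoidal fit of inhibition versus concentration.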

[2] = Electrophilicity of the compound assessed as second-oder rate constant for reaction with cysteamine under pseudo-first-oder condition at 40 uM by spectrophotometric method
Method in brief: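 Compound fixed at 40 (unit unclear) with cysteamine 0.67–9 mM in 100 mM Tris-HCl pH 7.4 containing 2 mM EDTA–ethanol (v/v 2/1), 25 °C, pseudo-first-order conditions. Decay of compound followed spectrophotometrically at its absorbance maximum; second-order constant k2 derived from these runs.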

Equus caballus = organism: Equus caballus; assay: Inhibition of equine liver GST assessed as decrease in conjugation of CDNB to GSH at 100 uM preincubated with GSH for 30 mins followed by CDNB addition measured for 3 mins relative to control; method in brief: as §1
A549 [3] = assay: Inhibition of GST in human A549 cells at 25 uM after 1.5 hrs by DNs-CV probe based fluorescence microscopic method
[4] = Noncompetitive inhibition of equine liver GST using fixed GSH substrate concentration and varying levels of CDNB preincubated with GSH for 30 mins followed by CDNB addition measured for 3 mins by Lineweaver-Burk plot analysis; set-up: species or system Equus caballus
Method in brief: (§2)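 Equine liver GST in 100 mM potassium phosphate pH 6.5 with inhibitor at 0, 12.5, 25 or 50 (unit unclear). Varied substrate at 0.1–1 mM, other substrate fixed at 1 mM: GSH varied for line 1, CDNB for line 10. Preincubated 30 min at 37 °C, started with CDNB, A340 read for 3 min at 25 °C. Mean of triplicates on Lineweaver-Burk plots; Ki from intercept (CDNB) or slope (GSH) replots.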

[5] = target: T1, Glutathione S-transferase Mu 1 (Homo sapiens) (UniProt P09488); assay: Inhibition of GSTM1 in human A549 cells assessed as potentiation of cisplatin-induced cytotoxicity at 5 uM preincubated for 2 hrs followed by cisplatin addition measured after 48 hrs by MTT assay; assay type: cell-based
T1 sequence (whole entry): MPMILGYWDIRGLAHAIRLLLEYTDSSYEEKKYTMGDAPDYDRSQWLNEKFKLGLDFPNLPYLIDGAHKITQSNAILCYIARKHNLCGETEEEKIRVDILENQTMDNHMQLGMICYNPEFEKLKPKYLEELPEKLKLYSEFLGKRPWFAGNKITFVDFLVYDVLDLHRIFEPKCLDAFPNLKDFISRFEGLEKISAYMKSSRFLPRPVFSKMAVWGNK
Method in brief: (§3)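 A549 cells seeded at 3 × 10⁴ cells/mL and cultured 24 h. For line 6, DTT pretreatment (250, unit unclear) for 1 h. Compound added for 2 h, then cisplatin at 2.5, 5, 10 and 20 (unit unclear) for 48 h. MTT for 4 h at 37 °C in the dark, DMSO solubilisation, OD read at 570 nm.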

A549 [6] = assay: Inhibition of GST in human A549 cells at 25 uM after 1.5 hrs in presence of DTT by DNs-CV probe based fluorescence microscopic method
[7] = target: T1, Glutathione S-transferase Mu 1 (Homo sapiens); assay: Inhibition of GSTM1 in human A549 cells assessed as potentiation of cisplatin-induced cytotoxicity at 5 uM preincubated for 2 hrs followed by cisplatin addition measured after 48 hrs in presence of DTT by MTT assay; assay type: cell-based; method in brief: as §3
[8] = Competitive inhibition of equine liver GST using varying levels of substrate GSH and fixed CDNB concentration preincubated with GSH for 30 mins followed by CDNB addition measured for 3 mins by Lineweaver-Burk plot analysis; set-up: species or system Equus caballus; method in brief: as §2
[9] = target: T1, Glutathione S-transferase Mu 1 (Homo sapiens); assay: Inhibition of GSTM1 in human A549 cells assessed as potentiation of cisplatin-induced cytotoxicity by measuring combination index at 5 uM preincubated for 2 hrs followed by cisplatin addition measured after 48 hrs by MTT assay; assay type: cell-based

| SMILES | IC50 [1] [µM] | inhibition (Equus caballus) [%] | Ki [4] [µM] | Ki [8] [µM] | K [2] [M⁻¹ s⁻¹] | inhibition (A549 [3]) | inhibition [5] | inhibition (A549 [6]) | inhibition [7] | CI [9] |
| --- | --- | --- | --- | --- | --- | --- | --- | --- | --- | --- |
| C/C=C/C(=O)N1CCC=CC1=O | > 100 | 8.2 | – | – | 1.21 | – | – | – | – | – |
| COc1cc(/C=C/C(=O)N2CCC=CC2=O)cc(OC)c1OC [PIPLARTINE] | > 100 | 30.7 | – | – | 0.46 | inactive | – | – | – | – |
| O=C1C=CCCN1C(=O)/C=C/c1ccccc1C(F)(F)F | > 100 | 31.5 | – | – | 0.39 | – | – | – | – | – |
| COc1cc(CCC(=O)N2CCCCC2=O)cc(OC)c1OC [TETRAHYDROPIPLARTINE] | > 100 | 0 | – | – | – | – | – | – | – | – |
| COc1cc(/C=C/C(=O)N2CCCCC2=O)cc(OC)c1OC | > 100 | 15.4 | – | – | 0.35 | – | – | – | – | – |
| COc1cc(/C=C/C(=O)N2CCC=C(Cl)C2=O)cc(OC)c1OC | > 100 | 30.8 | – | – | 0.99 | – | – | – | – | – |
| O=C(/C=C/c1ccccc1C(F)(F)F)N1CCC=C(Cl)C1=O | > 100 | 40.3 | – | – | 0.67 | – | – | – | – | – |

More lines, main results first:

| IC50 [1] [µM] | inhibition (Equus caballus) [%] | Ki [4] [µM] | Ki [8] [µM] | SMILES | K [2] [M⁻¹ s⁻¹] | inhibition (A549 [3]) | inhibition [5] | inhibition (A549 [6]) | inhibition [7] | CI [9] |
| --- | --- | --- | --- | --- | --- | --- | --- | --- | --- | --- |
| > 100 | 50.5 | – | – | COc1cc(/C=C/C(=O)C2CCC=CC2=O)cc(OC)c1OC (stereo not drawn) | 1.15 | – | – | – | – | – |
| 10.5 | 71 | – | – | O=C(/C=C/c1cccc(C(F)(F)F)c1)N1CCC=C(Cl)C1=O | 2.53 | – | – | – | – | – |
| 5.6 | 74.7 | 24.7 | 7.8 | O=C(/C=C/c1ccc(C(F)(F)F)cc1)N1CCC=C(Cl)C1=O | 2.64 | Active | Active | inactive | inactive | < 1 |
| 50.1 | 53 | – | – | O=C1C=CCCN1C(=O)/C=C/c1cccc(C(F)(F)F)c1 | 1.13 | – | – | – | – | – |
| 41.6 | 55.5 | – | – | O=C1C=CCCN1C(=O)/C=C/c1ccc(C(F)(F)F)cc1 | 1.35 | – | – | – | – | – |
